Measurements published in ChEMBL document CHEMBL3822403, “Discovery, Optimization, and Biological Evaluation of Sulfonamidoacetamides as an Inducer of Axon Regeneration” (J Med Chem, 2016).
Active and inactive are the calls of the source. The rule behind the calls is not given here.

Columns and labels:
[1] = system: Hippocampal neurone; assay: Induction of neurite outgrowth in Sprague-Dawley rat primary hippocampal neurons after 48 hrs by DAPI staining based confocal fluorescence image analyzer; format: functional
Procedure, shortened: (§1)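 E18 Sprague-Dawley rat hippocampus and cortex dissociated separately, seeded at 2,000 cells/well in Neurobasal/B27 with 2 mM glutamate; after 24 h treated 48 h. Fixed, stained anti-βIII tubulin with DAPI nuclei; four fields per well imaged at 10x, neurite total length per neuron; mean ± SD, n=3.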

[2] = system: Cerebral cortex neuron; assay: Induction of neurite outgrowth in Sprague-Dawley rat primary cortical neurons at 1 to 10 uM after 48 hrs by DAPI staining based confocal fluorescence image analyzer; format: functional, cell-based; procedure, shortened: as §1
[3] = system: P19; assay: Induction of neurite outgrowth in mouse P19 cells transfected with neuroD2 at 10 uM after 48 hrs by DAPI staining based confocal fluorescence image analyzer relative to control; format: functional
Procedure, shortened: (§2)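 P19 cells transfected with NeuroD2 cDNA, replated 12 h later at 8,000 cells/well in MEM, 5% FBS, 1 mM pyruvate, 2 mM glutamate; after 24 h compound exposure 48 h. βIII tubulin immunofluorescence with DAPI, four fields/well imaged at 10x, neurite outgrowth relative to DMSO-treated cells.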

[4] = system: Rattus norvegicus; assay: Induction of axonal outgrowth of RGC in Sprague-Dawley rat optic nerve injury model assessed as regeneration of 500 to 1500 um crushed optic nerves at 0.22 ug/eye administered intravitreously once in 4 days for 3 weeks by measuring optic nerve injury by GAP-43 expression based microscopy (reference value: 0.22 +/- 0.081); format: functional
[5] = Metabolic stability in mouse liver S9 fraction assessed as compound remaining after 30 mins; format: ADME, subcellular; settings: read-out: Stability
[6] = system: P19; assay: Induction of neurite outgrowth in mouse P19 cells transfected with neuroD2 at 10 to 20 uM after 48 hrs by DAPI staining based confocal fluorescence image analyzer relative to control; format: functional; procedure, shortened: as §2
[7] = system: P19; assay: Induction of neurite outgrowth in mouse P19 cells transfected with neuroD2 <1 uM after 48 hrs by DAPI staining based confocal fluorescence image analyzer relative to control; format: functional, cell-based; procedure, shortened: as §2

remaining at 0.5 h [5] [%]	SMILES	Activity [1]	Activity [2]	fold change (FC) [3]	Activity [4]	fold change (FC) [6]	Activity [7]
	COc1ccc(OC)c(NC(=O)CN(c2ccccc2OC)S(=O)(=O)c2ccc(SC)cc2)c1	Active	Active	3.2			
61.2	COc1ccncc1NC(=O)CN(c1ccccc1OC)S(=O)(=O)c1ccc(C)cc1	Active	Active	4.2	0.7		
0.3	COC(=O)c1ccccc1NC(=O)CN(c1ccccc1OC)S(=O)(=O)c1ccc(C)cc1	Active	Active	3			
	COc1ccccc1N(CC(=O)Nc1ncccc1OC)S(=O)(=O)c1ccc(C)cc1	Active	Active	1.6			
	COc1ccccc1N(CC(=O)Nc1ccccc1)S(=O)(=O)c1ccc(C)cc1	Active	Active	2			
	COc1ccccc1N(CC(=O)Nc1cnc2ccccc2c1)S(=O)(=O)c1ccc(C)cc1	Active	Active	3.6			
	COc1ccccc1N(CC(=O)Nc1cccnc1OC)S(=O)(=O)c1ccc(C)cc1	Active	Active	2.8			
	CCOc1ccccc1NC(=O)CN(c1ccccc1)S(=O)(=O)c1ccc(C)cc1	Active	Active	2.5			
	CCOc1ncccc1NC(=O)CN(c1ccccc1OC)S(=O)(=O)c1ccc(C)cc1	Active	Active	2.1			
	CCOc1ccccc1NC(=O)CN(c1ccccc1F)S(=O)(=O)c1ccc(C)cc1	Active	Active	2.9			
	COc1ccncc1NC(=O)CN(c1ccccc1OC)S(=O)(=O)c1ccc(SC)cc1	Active	Active	3.9			
0.4	COc1ccc(NC(=O)CN(c2ccccc2OC)S(=O)(=O)c2ccc(Cl)cc2)c(OC)c1	Active	Active	4.2			
	COc1ccc(OC)c(NC(=O)CN(c2ccccc2OC)S(=O)(=O)c2ccc(F)cc2)c1	Active	Active	2.5			
	COc1ccccc1N(CC(=O)Nc1ccccc1F)S(=O)(=O)c1ccc(C)cc1	Active	Active	2.1			
	COc1ccncc1NC(=O)CN(c1ccccc1OC)S(=O)(=O)c1ccc(Br)cc1	Active	Active	3.7			
0.7	CCOc1ccccc1NC(=O)CN(c1ccccc1OC)S(=O)(=O)c1ccc(C)cc1	Active	Active			3.2	inactive
	COc1ccc(OC)c(NC(=O)CN(c2ccccc2OC)S(=O)(=O)c2ccc(Br)cc2)c1	Active	Active	5			
	COc1ccccc1N(CC(=O)Nc1cccnc1OC(C)C)S(=O)(=O)c1ccc(C)cc1	Active	Active	2.3			

remaining at 0.5 h [5] [%]	SMILES	Activity [1]	Activity [2]	fold change (FC) [3]	Activity [4]	fold change (FC) [6]	Activity [7]
0.4	COc1ccc(S(=O)(=O)N(CC(=O)Nc2cc(OC)ccc2OC)c2ccccc2OC)cc1	Active	Active	2.3			
	CCc1ccccc1NC(=O)CN(c1ccccc1OC)S(=O)(=O)c1ccc(C)cc1	Active		0.8			
	COc1ccccc1N(CC(=O)Nc1ccccc1Br)S(=O)(=O)c1ccc(C)cc1	Active	Active	2.1			
23.1	COc1ccc(CCN(C)CCCC(C#N)(c2ccc(OC)c(OC)c2)C(C)C)cc1OC (stereo not drawn) [VERAPAMIL]						
	COc1ccc(OC)c(NC(=O)CN(C(=O)c2ccc(Cl)cc2)c2ccccc2OC)c1	Active		1			
	COc1ccccc1N(CC(=O)Nc1cccc2ncccc12)S(=O)(=O)c1ccc(C)cc1	Active	Active	1.3			
	COc1ccccc1N(CC(=O)Nc1ncc[nH]1)S(=O)(=O)c1ccc(C)cc1	Active					
97.7	CC(=O)Nc1ccc(O)cc1 [ACETAMINOPHEN]						
	COc1ccc(NC(=O)CN(c2ccccc2OC)S(=O)(=O)c2ccc(C)cc2)c(OC)c1	Active	Active	2.7			
	CCOc1ccccc1CNC(=O)CN(c1ccccc1OC)S(=O)(=O)c1ccc(C)cc1	Active					
	COc1ccc(OC)c(NC(=O)CN(Cc2ccc(C)cc2)c2ccccc2OC)c1	Active					
	CCOc1ccccc1NC(=O)CN(c1ccccc1C)S(=O)(=O)c1ccc(C)cc1	Active	Active	2.6			
	COc1ccccc1N(CC(=O)Nc1ccc2ncccc2c1)S(=O)(=O)c1ccc(C)cc1	Active	Active	1			
	CCOc1ccccc1NC(=O)CN(c1cccc(OC)c1)S(=O)(=O)c1ccc(C)cc1	Active	Active	3.1			
	COc1cccc(NC(=O)CN(c2ccccc2OC)S(=O)(=O)c2ccc(C)cc2)c1	Active	Active	1.8			
	CCOc1ccccc1NC(=O)CN(c1ccccc1Cl)S(=O)(=O)c1ccc(C)cc1	Active	Active	2.6			
	COc1ccccc1N(CC(=O)Nc1nccs1)S(=O)(=O)c1ccc(C)cc1	Active					
